The text below walks through data of ChEMBL document CHEMBL1811802, “Synthesis and significant cytostatic activity of 7-hetaryl-7-deazaadenosines” (J Med Chem, 2011).

A value given as a limit tells only on which side of the number the result lay.

The subject of one assay is MT4. In words: Cytostatic activity against human MT4 cells after 5 days by SRB assay. The assay is classed as functional. To be noted: MT4, 120 h. Background: Sulforhodamine B stains cellular protein and so reports cell mass.
For a further assay, the system named is C6. Briefly: Cytotoxicity against rat C6 cells after 3 days by MTT assay. The assay is classed as functional, cell-based. Conditions: C6, 72 h. Background: Tetrazolium assays rely on reduction of a dye to a coloured formazan, in cell work by metabolically active cells.
Assay [1] can be described thus: Cytotoxicity against mouse P388D1 cells after 3 days by MTT assay. The assay is classed as functional, cell-based. Conditions: P388D1, 72 h.
For a further assay, the system named is A549. In words: Cytostatic activity against human A549 cells after 5 days by SRB assay. The assay is classed as functional. Conditions: A549, 120 h. Summed up: (§1)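 Cells seeded per line density, overnight at 37 °C; day-zero plate TCA-fixed. 5-fold serial dilutions added, 5-day incubation; TCA fixation, 0.057% SRB in 1% acetic acid 30 min, dye dissolved in 10 mM Tris pH 10.5, A500. Growth relative to day-zero and untreated; GIC50 from sigmoidal dose–response fit; mean of two independent experiments.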

A short description of assay [2]: Cytotoxicity against human CEM-DNR-bulk cells after 3 days by MTT assay. It counts as functional, cell-based. To be noted: 72 h.
For assay [3], the system named is K562. In words: Cytotoxicity against human K562 cells after 3 days by MTT assay. The assay is classed as functional, cell-based. Conditions: K562, 72 h.
A short description of assay [4]: Cytotoxicity against human U87MG cells after 3 days by MTT assay. The assay is classed as functional, cell-based, U-87MG ATCC. Conditions: U-87 MG, 72 h.
A further assay has as its system EL4. Briefly: Cytotoxicity against mouse EL4 cells after 3 days by MTT assay. To be noted: EL4, 72 h. It counts as functional, cell-based.
For the next assay, the system named is HT-29. Briefly: Cytotoxicity against human HT-29 cells after 3 days by MTT assay. The assay is classed as functional, cell-based. To be noted: HT-29, 72 h.
Assay [5] has as its system PC-3. Briefly: Cytostatic activity against human PC3 cells after 5 days by SRB assay. The assay is classed as functional. To be noted: PC-3, 120 h. In outline: as §1
Another assay relates to NCI-H23. Briefly: Cytostatic activity against human NCI-H23 cells after 5 days by SRB assay. It counts as functional. Conditions: NCI-H23, 120 h. Summed up:
as §1

Another assay relates to HL-60. In words: Cytotoxicity against human HL60 cells after 3 days by XTT assay. To be noted: HL-60, 72 h. It counts as functional, cell-based. Summed up: (§2)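 Suspension-grown cell lines, 3-day compound incubation; viability read by XTT metabolic assay; IC50 averaged from four independent experiments.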
Another assay concerns CT26. Briefly: Cytotoxicity against mouse CT26 cells after 3 days by MTT assay. To be noted: CT26, 72 h. The assay is classed as functional, cell-based.
The next assay deals with CCRF-CEM. In words: Cytotoxicity against human CCRF-CEM cells after 3 days by XTT assay. It counts as functional, cell-based. Conditions: 72 h. In outline: as §2
Another assay relates to L1210. Briefly: Cytotoxicity against mouse L1210 cells after 3 days by MTT assay. It counts as functional, cell-based. To be noted: L1210, 72 h.
In the next assay the test system is SK-MEL-2. In words: Cytotoxicity against human SK-MEL-2 cells after 3 days by MTT assay. It counts as functional, cell-based. Conditions: SK-MEL-2, 72 h.
In assay [6] the test system is PC-3. Briefly: Cytotoxicity against human PC3 cells after 3 days by MTT assay. The assay is classed as functional, cell-based. Conditions: PC-3, 72 h.
For another assay, the system named is SK-OV-3. In words: Cytotoxicity against human SKOV3 cells after 3 days by MTT assay. The assay is classed as functional, cell-based. Conditions: SK-OV-3, 72 h.
Assay [7] can be described thus: Cytostatic activity against human Hs578 cells after 5 days by SRB assay. It counts as functional. To be noted: Hs578, 120 h. Summed up:
as §1

Assay [8] is described as follows: Cytotoxicity against human HeLaS3 cells after 3 days by XTT assay. It counts as functional, cell-based. Conditions: HeLa S3, 72 h. In outline: as §2
Another assay concerns LNCaP. Briefly: Cytotoxicity against human LNCAP cells after 3 days by MTT assay. It counts as functional, cell-based. Conditions: 72 h.
The next assay relates to SK-N-AS. In words: Cytotoxicity against human SK-N-AS cells after 3 days by MTT assay. To be noted: 72 h. The assay is classed as functional, cell-based.
Assay [9] relates to HCT-116. In words: Cytostatic activity against human HCT116 cells after 5 days by SRB assay. To be noted: HCT-116, 120 h. The assay is classed as functional. Summed up:
as §1

The subject of assay [10] is BT-549. Briefly: Cytostatic activity against human BT549 cells after 5 days by SRB assay. The assay is classed as functional. Conditions: BT-549, 120 h. Summed up: as §1
The next assay has as its system BJ. In words: Cytotoxicity against human BJ cells after 3 days by MTT assay. The assay is classed as cell-based. To be noted: 72 h.
A further assay concerns HPAC. Briefly: Cytotoxicity against human HPAC cells after 3 days by MTT assay. The assay is classed as functional, cell-based. Conditions: 72 h.
Assay [11] is described as follows: Cytotoxicity against human MES-SA cells after 3 days by MTT assay. It counts as functional, cell-based. Conditions: 72 h.
Another assay has as its system MDA-MB-231. Briefly: Cytotoxicity against human MDA-MB-231 cells after 3 days by MTT assay. To be noted: MDA-MB-231, 72 h. The assay is classed as functional, cell-based.
The subject of a further assay is MCF7. Briefly: Cytotoxicity against human MCF7 cells after 3 days by MTT assay. It counts as functional, cell-based. Conditions: MCF7, 72 h.
The test system of the next assay is BV-173. Briefly: Cytotoxicity against human BV173 cells after 3 days by MTT assay. The assay is classed as functional, cell-based. To be noted: BV-173, 72 h.
The test system of the next assay is HeLa. Briefly: Cytotoxicity against human HeLa cells after 3 days by MTT assay. The assay is classed as functional, cell-based. To be noted: 72 h.
Assay [12] concerns K562. Briefly: Cytotoxicity against human paclitaxel resistant K562 cells after 3 days by MTT assay. It counts as functional, cell-based. To be noted: K562, 72 h.
Assay [13] is described as follows: Cytotoxicity against human NCI-H146 cells after 3 days by MTT assay. Conditions: NCI-H146, 72 h. It counts as functional, cell-based.
For another assay, the target named is Adenosine kinase (Homo sapiens, UniProt P55263). In words: Inhibition of human ADK using [3H]-adenosine by scintillation counting.
Assay [14] deals with BT-549. In words: Cytotoxicity against human BT549 cells after 3 days by MTT assay. The assay is classed as functional, cell-based. To be noted: BT-549, 72 h.
Assay [15] in a line: Inhibition of RNA polymerase 2 in human HeLaScribe nuclear extracts after 1 hr. Summed up: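 HeLaScribe nuclear extract transcription with CMV(+) template DNA, 3 mM MgCl2, 400 μM CTP/GTP/UTP, 25 μM [33P]ATP. Inhibitor preincubated 5 min at 30 °C, then 1 h at 30 °C. Products run on 6% urea–polyacrylamide gel; full-length transcript quantified; IC50 is 50% product decrease.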

In the next assay the test system is DU-145. Briefly: Cytostatic activity against human DU145 cells after 5 days by SRB assay. The assay is classed as functional. To be noted: DU-145, 120 h. In outline: as §1
The next assay has as its system HCT-15. In words: Cytostatic activity against human HCT15 cells after 5 days by SRB assay. The assay is classed as functional. Conditions: HCT-15, 120 h. Summed up:
as §1

The next assay concerns MAT-Ly-Lu. In words: Cytotoxicity against rat MAT-LyLu cells after 3 days by MTT assay. The assay is classed as functional, cell-based. To be noted: 72 h.
For assay [16], the system named is HCT-116. In words: Cytotoxicity against human HCT116 cells after 3 days by MTT assay. It counts as functional, cell-based. Conditions: HCT-116, 72 h.

Sequence of Adenosine kinase (P55263 whole entry): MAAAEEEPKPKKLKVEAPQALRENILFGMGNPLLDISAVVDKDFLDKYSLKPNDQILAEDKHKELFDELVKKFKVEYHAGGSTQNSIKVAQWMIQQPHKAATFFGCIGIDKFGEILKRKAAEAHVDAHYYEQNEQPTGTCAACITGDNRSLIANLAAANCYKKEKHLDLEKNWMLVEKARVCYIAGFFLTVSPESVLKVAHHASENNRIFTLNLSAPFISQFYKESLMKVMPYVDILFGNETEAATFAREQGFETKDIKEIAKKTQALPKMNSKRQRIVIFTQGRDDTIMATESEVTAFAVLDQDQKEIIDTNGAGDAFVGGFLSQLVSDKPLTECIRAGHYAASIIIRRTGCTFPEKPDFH

As usually defined, the GI50 is the concentration giving 50% growth inhibition. As a reminder, the IC50 is the concentration that inhibits the measured activity by half. As for `Nc1ncnc2c1c(-c1cc[nH]c1)cn2[C@@H]1O[C@H](CO)[C@@H](O)[C@H]1O`, the GI50 in the assay on MT4 worked out at 24 nM; in the assay on A549 it was 5.3 nM; with PC-3 [5] it was 29 nM; in the assay on NCI-H23, 33 nM; in [7] it was 4.4 nM; in the assay with HCT-116 [9], 5.9 nM. The molecule also displayed a concentration for 50% growth inhibition (GI50) with BT-549 [10] of 8 nM. Besides, the half-inhibitory concentration (IC50) is 3680 nM in the assay with C6; 10 nM in assay [1]; 8 nM in assay [2]; 33 nM in the assay on K562 [3]; greater than 10000 nM in [4]; 9420 nM with EL4. The IC50 in the assay with HT-29 stood at 4050 nM; with HL-60, 840 nM; with CT26, 17 nM; with CCRF-CEM, 110 nM; in the assay on L1210, 84 nM; in the assay with SK-MEL-2, 8710 nM. Moreover, the 50% inhibitory concentration (IC50) in the assay with PC-3 [6] was greater than 10000 nM; with SK-OV-3, greater than 10000 nM; in [8], 70 nM; in the assay on LNCaP, 21 nM; with SK-N-AS, greater than 10000 nM; in the assay with BJ, 6090 nM. Further, the 50% inhibitory concentration (IC50) with HPAC turned out to be 68 nM; in assay [11] it was 81 nM; with MDA-MB-231, 27 nM; in the assay with MCF7 it was 6310 nM; with BV-173, 4 nM; in the assay on HeLa, 40 nM. Further, the IC50 in the assay on K562 [12] was 9 nM; in [13], greater than 10000 nM; against Adenosine kinase, greater than 5000 nM; in the assay on BT-549 [14] it was 6 nM.
As for `CC[C@H](C)[C@@H]1NC(=O)CNC(=O)[C@@H]2Cc3c([nH]c4cc(O)ccc34)[S+]([O-])C[C@@H](NC(=O)CNC1=O)C(=O)N[C@@H](CC(N)=O)C(=O)N1C[C@H](O)C[C@H]1C(=O)N[C@@H]([C@@H](C)[C@@H](O)CO)C(=O)N2` (stereo partly drawn) [alpha-Amanitin], the IC50 in assay [15] came to 2.2 ng/mL.
Consider `Nc1ncnc2c1c(-c1ccsc1)cn2[C@@H]1O[C@H](COP(=O)(O)OP(=O)(O)OP(=O)(O)O)[C@@H](O)[C@H]1O`, for which the IC50 in [15] (read-out: IC50) came out at 91000 nM.
On to `Nc1nc(Cl)nc2c1ncn2[C@@H]1O[C@H](CO)[C@@H](O)[C@@H]1F` [CLOFARABINE], for which the GI50 with MT4 came to 51 nM; in the assay with A549, 86 nM; in the assay on PC-3 [5] it was 63 nM; in the assay on DU-145, 125 nM; with NCI-H23 it was 40 nM; in the assay with HCT-15, 180 nM. Moreover, the GI50 in assay [7] is 1240 nM; in the assay with HCT-116 [9], 106 nM; with BT-549 [10], 65 nM.
Turning to `Nc1ncnc2c1c(-c1cn[nH]c1)cn2[C@@H]1O[C@H](CO)[C@@H](O)[C@H]1O`, the GI50 in the assay with MT4 amounted to 110 nM; in the assay on A549, 192 nM; with PC-3 [5] it was 14 nM; in the assay on NCI-H23 it was 144 nM; in assay [7] it was 12 nM; in the assay on HCT-116 [9] it was 970 nM. For the same molecule, in the assay on BT-549 [10], the GI50 is 50 nM. The IC50 was 538 nM with C6; 93 nM in assay [1]; 104 nM in [2]; 9830 nM with K562 [3]; greater than 10000 nM in assay [4]; greater than 10000 nM in the assay on EL4. In addition, the IC50 in the assay with HT-29 is 136 nM; with HL-60, greater than 25000 nM; in the assay with CT26, 396 nM; in the assay on CCRF-CEM it was 560 nM; with L1210 it was 258 nM; in the assay with SK-MEL-2, greater than 10000 nM. For the same molecule, the IC50 was greater than 10000 nM with PC-3 [6]; greater than 10000 nM with SK-OV-3; 220 nM in assay [8]; 9550 nM in the assay with LNCaP; greater than 10000 nM in the assay on SK-N-AS; greater than 10000 nM with BJ. Moreover, the half-inhibitory concentration (IC50) in the assay on HPAC was 141 nM; in assay [11] it was 7740 nM; with MDA-MB-231, greater than 10000 nM; in the assay on MCF7, greater than 10000 nM; in the assay on BV-173, 9780 nM; with HeLa it was 185 nM. The IC50 is 92 nM with K562 [12]; greater than 10000 nM in [13]; 50 nM against Adenosine kinase; greater than 10000 nM in the assay on MAT-Ly-Lu; greater than 10000 nM with HCT-116 [16]; 108 nM in the assay on BT-549 [14].
Take `Nc1ncnc2c1c(-c1ccco1)cn2[C@@H]1O[C@H](COP(=O)(O)OP(=O)(O)OP(=O)(O)O)[C@@H](O)[C@H]1O`: in assay [15] (read-out: IC50), the IC50 was 148000 nM.
